Laboratory results from ChEMBL document CHEMBL1821569, “Synthesis of novel 1,2,5-trisubstituted benzimidazoles as potential antitumor agents” (2011).

How the values were obtained:
Assay type in all cases: functional
HOP-62 = experiment: Antitumor activity against human HOP62 cells after 48 hrs by SRB assay; settings: HOP-62, 48 h
How it was run: (§1)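 NCI 60-cell-line secondary screen. Cells were exposed continuously to drug for 48 h at five concentration levels (100, 10, 1.0, 0.1 and 0.01). Growth was estimated by sulforhodamine B protein staining. GI50 is the concentration giving a 50% reduction in net protein increase versus untreated control cells over the incubation. TGI (total growth inhibition) and LC50 (50% cell kill) were also derived.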

MOLT-4 = experiment: Antitumor activity against human MOLT4 cells after 48 hrs by SRB assay; settings: MOLT-4, 48 h; how it was run: as §1
RPMI-8226 = experiment: Antitumor activity against human RPMI8226 cells after 48 hrs by SRB assay; settings: RPMI-8226, 48 h; how it was run: as §1
NCI-H522 = experiment: Antitumor activity against human NCI-H522 cells after 48 hrs by SRB assay; settings: NCI-H522, 48 h; how it was run: as §1
NCI-H460 = experiment: Antitumor activity against human NCI-H460 cells after 48 hrs by SRB assay; settings: NCI-H460, 48 h; how it was run: as §1
CCRF-CEM = experiment: Antitumor activity against human CCRF-CEM cells after 48 hrs by SRB assay; how it was run: as §1
K562 = experiment: Antitumor activity against human K562 cells after 48 hrs by SRB assay; settings: K562, 48 h; how it was run: as §1
NCI-H322M = experiment: Antitumor activity against human NCI-H322M cells after 48 hrs by SRB assay; how it was run: as §1
HCT-116 = experiment: Antitumor activity against human HCT116 cells after 48 hrs by SRB assay; settings: HCT-116, 48 h; how it was run: as §1
HCT-15 = experiment: Antitumor activity against human HCT15 cells after 48 hrs by SRB assay; settings: HCT-15, 48 h; how it was run: as §1
SW-620 = experiment: Antitumor activity against human SW620 cells after 48 hrs by SRB assay; settings: SW-620, 48 h
How it was run: (§2)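 NCI 60-cell-line secondary screen. Continuous 48 h exposure at five concentration levels. Cell growth estimated by sulforhodamine B protein staining. GI50 taken as the concentration giving 50% reduction in net protein increase relative to untreated control cells over the incubation. TGI (total growth inhibition) and LC50 (50% cell kill) were also derived.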

U-251 = experiment: Antitumor activity against human U251 cells after 48 hrs by SRB assay; settings: U-251, 48 h; how it was run: as §2
SF-268 = experiment: Antitumor activity against human SF268 cells after 48 hrs by SRB assay; settings: SF-268, 48 h; how it was run: as §1
SNB-75 = experiment: Antitumor activity against human SNB75 cells after 48 hrs by SRB assay; settings: SNB-75, 48 h; how it was run: as §1
LOX IMVI = experiment: Antitumor activity against human LOXIMVI cells after 48 hrs by SRB assay; how it was run: as §1
MDA-MB-435 = experiment: Antitumor activity against human MDA-MB-435 cells after 48 hrs by SRB assay; settings: MDA-MB-435, 48 h; how it was run: as §1
SK-MEL-5 = experiment: Antitumor activity against human SK-MEL-5 cells after 48 hrs by SRB assay; settings: SK-MEL-5, 48 h; how it was run: as §1
UACC-257 = experiment: Antitumor activity against human UACC257 cells after 48 hrs by SRB assay; settings: UACC-257, 48 h; how it was run: as §2
SK-MEL-28 = experiment: Antitumor activity against human SK-MEL-28 cells after 48 hrs by SRB assay; settings: SK-MEL-28, 48 h; how it was run: as §1
OVCAR-4 = experiment: Antitumor activity against human OVCAR4 cells after 48 hrs by SRB assay; settings: OVCAR-4, 48 h; how it was run: as §1
OVCAR-5 = experiment: Antitumor activity against human OVCAR5 cells after 48 hrs by SRB assay; settings: OVCAR-5, 48 h; how it was run: as §1
A498 = experiment: Antitumor activity against human A498 cells after 48 hrs by SRB assay; settings: A498, 48 h; how it was run: as §1
SN12C = experiment: Antitumor activity against human SN12C cells after 48 hrs by SRB assay; how it was run: as §1
TK-10 = experiment: Antitumor activity against human TK10 cells after 48 hrs by SRB assay; settings: TK-10, 48 h; how it was run: as §2
UO-31 = experiment: Antitumor activity against human UO31 cells after 48 hrs by SRB assay; settings: UO-31, 48 h; how it was run: as §2
PC-3 = experiment: Antitumor activity against human PC3 cells after 48 hrs by SRB assay; settings: PC-3, 48 h; how it was run: as §1
MCF7 = experiment: Antitumor activity against human MCF7 cells after 48 hrs by SRB assay; settings: MCF7, 48 h; how it was run: as §1
MDA-MB-231 = experiment: Antitumor activity against human MDA-MB-231 cells after 48 hrs by SRB assay; settings: MDA-MB-231, 48 h; how it was run: as §1
T47D = experiment: Antitumor activity against human T47D cells after 48 hrs by SRB assay; how it was run: as §2
[1] = read-out: LC50 (the source's name)

How did the GI50 (HOP-62) turn out when COC(=O)c1ccc2c(c1)nc(-c1cc3ccccc3[nH]c1=O)n2-c1cc(C(C)(C)C)[nH]n1 was run?
Its GI50 is 996 nM.

And the LC50 (concentration giving 50% cell kill) (HOP-62)?
The LC50 (concentration giving 50% cell kill) was > 100 µM.

And the TGI (HOP-62)?
The TGI was > 100 µM.

What about the GI50 (MOLT-4) of the same molecule?
The GI50 was 445 nM.

What about the LC50 (50% net cell kill) (MOLT-4) of the same molecule?
Its LC50 (50% net cell kill) is > 100 µM.

And the TGI (MOLT-4)?
Its TGI is > 100 µM.

And the GI50 (RPMI-8226)?
Its GI50 is 167 nM.

And the TGI (RPMI-8226)?
Its TGI is 987 nM.

And the CC50 (RPMI-8226; [1])?
The CC50 was > 100 µM.

What about the GI50 (NCI-H522) of the same molecule?
The GI50 was 928 nM.

What about the LC50 (50% cell kill) (NCI-H522) of the same molecule?
The LC50 (50% cell kill) was > 100 µM.

What about the TGI (NCI-H522) of the same molecule?
The TGI was > 100 µM.

What about the GI50 (NCI-H460) of the same molecule?
Its GI50 is 630 nM.

And the TGI (NCI-H460)?
Its TGI is > 100 µM.

What about the CC50 (NCI-H460; [1]) of the same molecule?
Its CC50 is > 100 µM.

What about the GI50 (CCRF-CEM) of the same molecule?
The GI50 was 585 nM.

And the TGI (CCRF-CEM)?
The TGI was > 100 µM.

What about the CC50 (CCRF-CEM; [1]) of the same molecule?
The CC50 was > 100 µM.

And the GI50 (K562)?
The GI50 was 1730 nM.

And the TGI (K562)?
The TGI was > 100 µM.

What about the CC50 (K562; [1]) of the same molecule?
The CC50 was > 100 µM.

What about the GI50 (NCI-H322M) of the same molecule?
Its GI50 is 929 nM.

And the LC50 (50% cell kill) (NCI-H322M)?
Its LC50 (50% cell kill) is > 100 µM.

And the TGI (NCI-H322M)?
Its TGI is > 100 µM.

What about the GI50 (HCT-116) of the same molecule?
Its GI50 is 1740 nM.

What about the LC50 (HCT-116) of the same molecule?
Its LC50 is > 100 µM.

What about the TGI (HCT-116) of the same molecule?
Its TGI is > 100 µM.

And the LC50 (50% cell kill) (HCT-15)?
The LC50 (50% cell kill) was > 100 µM.

And the TGI (HCT-15)?
Its TGI is > 100 µM.

What about the TGI (SW-620) of the same molecule?
Its TGI is > 100 µM.

And the CC50 (SW-620; [1])?
The CC50 was > 100 µM.

What about the GI50 (U-251) of the same molecule?
The GI50 was 652 nM.

And the TGI (U-251)?
The TGI was > 100 µM.

What about the CC50 (U-251; [1]) of the same molecule?
The CC50 was > 100 µM.

And the GI50 (SF-268)?
The GI50 was 2130 nM.

What about the TGI (SF-268) of the same molecule?
Its TGI is 91.9 µM.

And the CC50 (SF-268; [1])?
Its CC50 is > 100 µM.

And the GI50 (SNB-75)?
The GI50 was 5.42 µM.

And the TGI (SNB-75)?
Its TGI is 41.5 µM.

And the CC50 (SNB-75; [1])?
The CC50 was > 100 µM.

What about the GI50 (LOX IMVI) of the same molecule?
The GI50 was 1240 nM.

What about the CC50 (LOX IMVI; [1]) of the same molecule?
The CC50 was > 100 µM.

What about the TGI (MDA-MB-435) of the same molecule?
The TGI was > 100 µM.

And the CC50 (MDA-MB-435; [1])?
Its CC50 is > 100 µM.

What about the GI50 (SK-MEL-5) of the same molecule?
Its GI50 is 2300 nM.

And the TGI (SK-MEL-5)?
Its TGI is > 100 µM.

And the CC50 (SK-MEL-5; [1])?
Its CC50 is > 100 µM.

And the TGI (UACC-257)?
Its TGI is > 100 µM.

What about the CC50 (UACC-257; [1]) of the same molecule?
Its CC50 is > 100 µM.

And the TGI (SK-MEL-28)?
Its TGI is > 100 µM.

What about the CC50 (SK-MEL-28; [1]) of the same molecule?
The CC50 was > 100 µM.

And the TGI (OVCAR-4)?
The TGI was > 100 µM.

What about the CC50 (OVCAR-4; [1]) of the same molecule?
Its CC50 is > 100 µM.

And the TGI (OVCAR-5)?
The TGI was > 100 µM.

What about the CC50 (OVCAR-5; [1]) of the same molecule?
The CC50 was > 100 µM.

And the GI50 (A498)?
Its GI50 is 13.6 µM.

What about the TGI (A498) of the same molecule?
The TGI was 76.9 µM.

And the CC50 (A498; [1])?
Its CC50 is > 100 µM.

What about the GI50 (SN12C) of the same molecule?
The GI50 was 5.61 µM.

What about the TGI (SN12C) of the same molecule?
The TGI was > 100 µM.

And the CC50 (SN12C; [1])?
The CC50 was > 100 µM.

And the GI50 (TK-10)?
The GI50 was 16.9 µM.

What about the TGI (TK-10) of the same molecule?
Its TGI is 55.8 µM.

And the CC50 (TK-10; [1])?
The CC50 was > 100 µM.

And the GI50 (UO-31)?
Its GI50 is 533 nM.

What about the TGI (UO-31) of the same molecule?
The TGI was > 100 µM.

What about the CC50 (UO-31; [1]) of the same molecule?
The CC50 was > 100 µM.

What about the GI50 (PC-3) of the same molecule?
The GI50 was 2270 nM.

And the TGI (PC-3)?
The TGI was > 100 µM.

What about the CC50 (PC-3; [1]) of the same molecule?
The CC50 was > 100 µM.

What about the GI50 (MCF7) of the same molecule?
The GI50 was > 100 µM.

What about the TGI (MCF7) of the same molecule?
Its TGI is > 100 µM.

And the CC50 (MCF7; [1])?
The CC50 was > 100 µM.

What about the GI50 (MDA-MB-231) of the same molecule?
The GI50 was 4.13 µM.

What about the TGI (MDA-MB-231) of the same molecule?
The TGI was > 100 µM.

What about the CC50 (MDA-MB-231; [1]) of the same molecule?
The CC50 was > 100 µM.

What about the GI50 (T47D) of the same molecule?
The GI50 was > 100 µM.

What about the TGI (T47D) of the same molecule?
Its TGI is > 100 µM.

And the CC50 (T47D; [1])?
The CC50 was > 100 µM.
